Measurements from ChEMBL document CHEMBL4613263, “Optimization of Tetrahydroindazoles as Inhibitors of Human Dihydroorotate Dehydrogenase and Evaluation of Their Activity and In Vitro Metabolic Stability” (J Med Chem, 2020).
Converted amounts (≈) assume the structure as drawn. The source made the active and inactive calls. No cut-off for these calls is given here.

Columns and labels:
[1] = target: T1, Dihydroorotate dehydrogenase (quinone), mitochondrial (Homo sapiens, UniProt Q02127); assay: Inhibition of DHOH in human ARN8 cells assessed as increase in YOYO3 positive cells at 20 nM incubated for 48 hrs in presence of pan-caspase inhibitor, Z-VAD-FMK measured every 2 hrs by YOYO-3 staining based live cell imaging analysis
Method in brief: (§1)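 ARN8 cells seeded at 4×10^3 per well and left 24 h, then given 20 nM compound in medium containing 2 µM caspase-3/7 substrate and 0.3 µM YOYO-3 (0.2% DMSO). Where indicated, 100 µM uridine or 20 µM Z-VAD-FMK was added. Cells imaged every 2 h for 48.5 h in an IncuCyte. Positive-cell counts per mm² normalized to confluence %; mean ± SD of three technical replicates.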

[2] = target: T1, Dihydroorotate dehydrogenase (quinone), mitochondrial; assay: Inhibition of DHODH in human ARN8 cells assessed as increase in p53 level at 20 nM incubated for 24 hrs in presence of pan-caspase inhibitor, Z-VAD-FMK by Western blot analysis; type: cell-based
Method in brief: (§2)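 ARN8 cells treated 24 h at 20 nM, with 20 µM Z-VAD-FMK or vehicle added 4.5 h before harvest. Etoposide arm was 20 µM for 1 h alongside Z-VAD-FMK. Lysates normalized for protein and analysed by western blot for p53, p-Ser15 p53, γ-H2AX, H2AX and cleaved PARP (85 kDa) against stain-free total-protein loading.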

Homo sapiens = species: Homo sapiens; assay: Antiproliferative activity against human ARN8 cells assessed as reduction in cell viability at 0.005 to 10 uM incubated for 72 hrs in presence of 100 uM […], uridine by SRB assay; type: functional, cell-based
[3] = target: T1, Dihydroorotate dehydrogenase (quinone), mitochondrial; assay: Inhibition of DHODH in human ARN8 cells assessed as increase in p53 level at 20 nM incubated for 24 hrs in presence of 100 uM […], uridine by Western blot analysis; type: cell-based
Method in brief: (§3)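 ARN8 cells seeded at 15×10^4 per well and left 24 h. Treated 24 h at 20 nM, or with etoposide at 20 µM for 1 h, with 100 µM uridine where indicated. Lysates made in LDS buffer and protein-normalized, then run on 4–15% gels and transferred to PVDF. Phospho-proteins blocked in BSA, others in milk; primary antibodies overnight at 4 °C, ECL detection. Loading judged by stain-free total protein.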

[4] = Metabolic stability in CD-1 mouse liver microsomes assessed as half life at 1 uM incubated for 60 mins by LC-MS/MS analysis; type: ADME, Microsome; settings: CD-1, mouse, liver microsomes
Method in brief: (§4)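 Compound at 1 µM with 1.0 mg/mL human or mouse liver microsomes in 50 mM potassium phosphate pH 7.4, preincubated 5 min at 37 °C. Started with 1 mM NADPH (or blank buffer). Quenched with cold acetonitrile containing glipizide at 0, 5, 15, 30, 60 min. Parent loss tracked by LC-MS/MS in MRM mode; t½ = 0.693/k from slope of peak-area ratio versus time.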

[5] = target: T1, Dihydroorotate dehydrogenase (quinone), mitochondrial; assay: Inhibition of DHODH in human ARN8 cells assessed as induction of DNA damage by measuring increase in gammaH2AX level at 20 nM incubated for 24 hrs by Western blot analysis; type: cell-based; method in brief: as §3
[6] = target: T1, Dihydroorotate dehydrogenase (quinone), mitochondrial; assay: Inhibition of DHODH in human ARN8 cells assessed as activation of p53-dependent transcription at 0.05 to 10 uM incubated for 16 hrs in presence of 100 uM […], uridine by CPRG assay; type: cell-based
Method in brief: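 ARN8 cells carrying the RGCΔFos-LacZ p53 reporter seeded at 2×10^4 per well and left 24 h, then treated 16 h (0.1% DMSO final, ±100 µM uridine). Cells washed, lysed and frozen at −20 °C for at least 2 h. β-galactosidase measured with CPRG substrate at pH 7.5, read at 590 nm after 24 h. Result is fold change vs DMSO; mean ± SD of three technical replicates.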

[7] = target: T1, Dihydroorotate dehydrogenase (quinone), mitochondrial; assay: Inhibition of DHOH in human ARN8 cells assessed as cleaved PARP level at 20 nM incubated for 24 hrs treated with pan-caspase inhibitor, Z-VAD-FMK for 4.5 hrs prior to harvesting by Western blot analysis; type: cell-based; method in brief: as §2
[8] = target: T1, Dihydroorotate dehydrogenase (quinone), mitochondrial; assay: Inhibition of […] in human ARN8 cells assessed as increase in Bax protein expression at 20 nM incubated for 24 hrs in presence of pan-caspase inhibitor, Z-VAD-FMK by Western blot analysis; type: cell-based
[9] = target: T1, Dihydroorotate dehydrogenase (quinone), mitochondrial; assay: Inhibition of DHODH in human ARN8 cells assessed as DNA damage by measuring Chk1 phosphorylation at Ser345 at 20 nM incubated for 24 hrs by Western blot analysis; type: cell-based
Method in brief: (§5)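 ARN8 cells treated 24 h before lysis in LDS buffer and protein normalization. Western blot blocked in 5% BSA/TBS-T, primary antibody overnight at 4 °C, HRP secondary and ECL detection. Loading taken from stain-free total protein.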

[10] = Cytotoxicity against human HNDF cells assessed as reduction in cell viability incubated for 72 hrs in presence of 100 uM […], uridine by SRB assay; type: cell-based
Method in brief: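 Normal dermal fibroblasts seeded at 15×10^2 per well and left 24 h, then treated 72 h in medium with 0.1% DMSO final plus 100 µM uridine. Fixed with TCA, stained with 0.4% SRB, dye dissolved in Tris and read at 490 nm. Growth/viability given as % of DMSO control; mean ± SD of three technical replicates.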

[11] = target: T1, Dihydroorotate dehydrogenase (quinone), mitochondrial; assay: Inhibition of DHOH in human ARN8 cells assessed as increase in caspase 3/7 activity at 20 nM incubated for 48 hrs in presence of pan-caspase inhibitor, Z-VAD-FMK by live cell imaging analysis; type: cell-based; method in brief: as §1
[12] = Antiproliferative activity against human ARN8 cells assessed as reduction in cell viability incubated for 72 hrs by SRB assay; type: functional, cell-based; settings: Homo sapiens, ARN8, 72 h; read-out: IC50
[13] = target: T1, Dihydroorotate dehydrogenase (quinone), mitochondrial; assay: Inhibition of DHODH in human ARN8 cells assessed as induction of DNA damage by measuring increase in p53 phosphorylation at Ser15 at 20 nM incubated for 24 hrs in presence of 100 uM […], uridine by Western blot analysis; type: cell-based; method in brief: as §3
[14] = target: T1, Dihydroorotate dehydrogenase (quinone), mitochondrial; assay: Inhibition of DHOH in human ARN8 cells assessed as increase in caspase 3/7 activity at 20 nM incubated for 48 hrs by live cell imaging analysis; type: cell-based; method in brief: as §1
[15] = target: T1, Dihydroorotate dehydrogenase (quinone), mitochondrial; assay: Inhibition of recombinant human DHODH using dihydroorotic acid as substrate measured for 68 mins by DCIP based colorimetric assay
[16] = Kinetic aqueous solubility of compound in Prima HT solution at pH 7.4 incubated for 4 hrs by UV-spectrophotometry; type: physicochemical; settings: read-out: Kinetic_solubility
Method in brief: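 20 mM DMSO stocks diluted 100× into Prima HT buffer at pH 7.4 and shaken 4 h at rt. Samples filtered through 0.22 µm, mixed 1:1 with isopropanol and scanned by UV from 190–400 nm against stock reference standards.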

[17] = target: T1, Dihydroorotate dehydrogenase (quinone), mitochondrial; assay: Inhibition of DHODH in human ARN8 cells assessed as DNA damage by measuring Chk2 phosphorylation at Thr68 at 20 nM incubated for 24 hrs by Western blot analysis; type: cell-based; method in brief: as §5
[18] = Metabolic stability in human liver microsomes assessed as half life at 1 uM incubated for 60 mins by LC-MS/MS analysis; type: ADME, Microsome; settings: liver microsomes; method in brief: as §4
[19] = target: T1, Dihydroorotate dehydrogenase (quinone), mitochondrial; assay: Inhibition of DHOH in human ARN8 cells assessed as increase in YOYO3 positive cells at 20 nM incubated for 48 hrs measured every 2 hrs by YOYO-3 staining based live cell imaging analysis; method in brief: as §1

T1 sequence (Q02127 whole entry): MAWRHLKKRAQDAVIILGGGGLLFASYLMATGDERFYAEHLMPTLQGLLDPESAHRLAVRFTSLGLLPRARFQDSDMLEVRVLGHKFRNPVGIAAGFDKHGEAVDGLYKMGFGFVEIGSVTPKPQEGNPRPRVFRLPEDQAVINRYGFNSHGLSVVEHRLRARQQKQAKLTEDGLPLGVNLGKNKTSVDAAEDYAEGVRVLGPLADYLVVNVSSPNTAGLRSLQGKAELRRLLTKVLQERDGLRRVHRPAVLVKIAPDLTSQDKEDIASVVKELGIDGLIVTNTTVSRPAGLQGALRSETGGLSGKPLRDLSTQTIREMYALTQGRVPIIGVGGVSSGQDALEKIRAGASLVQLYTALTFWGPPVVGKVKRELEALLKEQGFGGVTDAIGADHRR

inhibition [1]: inactive | inhibition [2]: Active | inhibition [3]: inactive | half-life at 1 µM [4]: 36 min | inhibition [6]: inactive | inhibition [7]: inactive | inhibition [8]: Active | inhibition [11]: inactive | inhibition [14]: Active | IC50 [15]: < 5 nM | solubility kinetic at 4 h [16]: 74 µM (≈ 28.1 µg/mL) | half-life at 1 µM [18]: > 60 min | inhibition [19]: Active
Compound: O=C(N[C@@H]1CCCc2c1cnn2-c1ccccc1F)c1ncn2c1CCCC2
Activity (Homo sapiens): inactive | inhibition [5]: Active | inhibition [9]: inactive | Activity [10]: Toxic | IC50 [12]: 22 nM | inhibition [13]: inactive | inhibition [17]: inactive
